Measurements taken from ChEMBL document CHEMBL3244284, “(2-Carboxy-1,4-dihydro-4-oxoquinolyl)oxamic acids and (2-carboxy-1,4-dihydro-4-oxobenzo[h]quinolyl)oxamic acids as antiallergy agents” (1977).

Legend:
Rattus norvegicus [1] = species on record: Rattus norvegicus; assay: Antiallergic activity in Sprague-Dawley rat assessed as inhibition of egg albumin/ Hemophilus pertussis antibody-induced passive cutaneous anaphylaxis (PCA) reaction; assay type: functional; conditions: read-out: ID50 (the source's name)
Outline: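 Rats immunized ip with 0.5 mg egg albumin plus 0.5 cm3 heat-killed H. pertussis vaccine; serum collected at 18-20 days. Five 0.1-ml serum dilutions given intradermally on shaved back of 200-g rats. At 72 h, iv challenge with 4 mg EA plus 0.5% Evans blue; compound in THAM solution iv at challenge. Inhibition of spot count versus untreated; ID50 from 3-4 doses, six rats each.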

Rattus norvegicus [2] = species on record: Rattus norvegicus; assay: Ratio of disodium cromoglycate ID50 to compound ID50 for antiallergic activity in Sprague-Dawley rat by passive cutaneous anaphylaxis (PCA) reaction; assay type: functional

Row | SMILES | ED50 (Rattus norvegicus [1]) [mg/kg] | Ratio (Rattus norvegicus [2])
1 | Cc1c(NC(=O)C(=O)O)ccc2c(=O)cc(C(=O)O)[nH]c12 | 0.1 | 25
2 | Cc1cc(NC(=O)C(=O)O)cc2c(=O)cc(C(=O)O)[nH]c12 | 0.1 | 25
3 | Cc1ccc(NC(=O)C(=O)O)c2c(=O)cc(C(=O)O)[nH]c12 | 0.4 | –
4 | O=C(O)C(=O)Nc1ccc2[nH]c(C(=O)O)cc(=O)c2c1 | 7 | –
5 | O=C(O)C(=O)Nc1ccc(Cl)c2[nH]c(C(=O)O)cc(=O)c12 | 0.3 | –
6 | O=C(O)C(=O)Nc1cccc2c1ccc1c(=O)cc(C(=O)O)[nH]c12 | 0.1 | 25
7 | O=C(O)C(=O)Nc1cc2c(=O)cc(C(=O)O)[nH]c2c2ccccc12 | 0.5 | –
8 | O=C([O-])c1cc(=O)c2c(OCC(O)COc3cccc4oc(C(=O)[O-])cc(=O)c34)cccc2o1.[Na+].[Na+] [CROMOLYN SODIUM] | 2.5 | –
9 | COc1ccc(NC(=O)C(=O)O)c2c(=O)cc(C(=O)O)[nH]c12 | 0.7 | –
